According to ChEMBL document CHEMBL2021801, “Thienopyridine ureas as dual inhibitors of the VEGF and Aurora kinase families” (Bioorg Med Chem Lett, 2012):

Assays:
[1] = Clearance in CD1 (ICR) mouse at 3 mg/kg, iv; format: ADME, organism-based; set-up: dose 3 mg/kg, route intravenous; details: in vivo
[2] = Protein binding in mouse; format: ADME, organism-based; details: plasma, read-out: PB
[3] = Half life in dog; format: ADME, organism-based, Canis lupus familiaris; details: in vivo
[4] = Half life in CD1 (ICR) mouse at 3 mg/kg, iv; format: ADME, organism-based; set-up: dose 3 mg/kg, route intravenous; details: in vivo
[5] = Volume of distribution at steady state in mouse; format: ADME, organism-based; details: in vivo, read-out: Vdss
[6] = AUC in CD1 (ICR) mouse at 10 mg/kg, po; format: ADME, organism-based; set-up: dose 10 mg/kg, route oral; details: plasma
[7] = Half life in mouse; format: ADME, organism-based; details: in vivo
[8] = Protein binding in rat; format: ADME, organism-based; details: plasma, read-out: PB
[9] = Volume of distribution at steady state in dog; format: ADME, organism-based, Canis lupus familiaris; details: in vivo, read-out: Vdss
Cytochrome P450 3A4 [10] = target: T1, Cytochrome P450 3A4 (Homo sapiens, UniProt P08684); experiment: Inhibition of CYP3A4 up to 10 uM; format: ADME
Cytochrome P450 3A4 [11] = target: T1, Cytochrome P450 3A4; experiment: Inhibition of CYP3A4; format: ADME
[12] = target: Voltage-gated inwardly rectifying potassium channel KCNH2 (Homo sapiens, UniProt Q12809); experiment: Inhibition of human Erg by patch clamp assay in absence of plasma protein
Canis familiaris [13] = species: Canis familiaris; experiment: Cardiotoxicity in dog assessed as QT prolongation time at 32.1 uM plasma concentration; format: toxicity, organism-based, Canis lupus familiaris
[14] = Plasma clearance in rat; format: ADME, organism-based
[15] = Aqueous solubility of the compound; format: physicochemical; details: buffer
Method in brief: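 Aqueous solubility was measured across the physiological pH range.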

[16] = Volume of distribution at steady state in rat; format: ADME, organism-based; details: in vivo, read-out: Vdss
[17] = Plasma clearance in mouse; format: ADME, organism-based
[18] = Volume of distribution in CD1 (ICR) mouse at 3 mg/kg, iv; format: ADME, organism-based; set-up: dose 3 mg/kg, route intravenous; details: in vivo
[19] = Lipophilicity, log D of the compound at pH 7; format: physicochemical; details: buffer
[20] = Half life in rat; format: ADME, organism-based; details: in vivo
Canis familiaris [21] = species: Canis familiaris; experiment: Cardiotoxicity in dog assessed as QT prolongation time at 117 uM plasma concentration; format: toxicity, organism-based, Canis lupus familiaris
[22] = Oral bioavailability in CD1 (ICR) mouse at 10 mg/kg; format: ADME, organism-based; details: in vivo
[23] = Plasma clearance in dog; format: ADME, organism-based, Canis lupus familiaris
Aurora kinase B [24] = target: T2, Aurora kinase B (Homo sapiens, UniProt Q96GD4); details: NCI-H1229
Mus musculus = experiment: In vivo inhibition of KDR in po dosed mouse assessed as estradiol-induced uterine edema; format: functional
[25] = Protein binding in dog; format: ADME, organism-based, Canis lupus familiaris; details: plasma, read-out: PB
[26] = target: T3, Vascular endothelial growth factor receptor 2 (Homo sapiens, UniProt P35968); experiment: Inhibition of KDR using 1 mM ATP by HTRF assay
Aurora kinase B [27] = target: T2, Aurora kinase B; experiment: Inhibition of Aurora B using 1 mM ATP by HTRF assay
[28] = target: T3, Vascular endothelial growth factor receptor 2; experiment: Inhibition of human KDR phosphorylation expressed in mouse NIH3T3 cells; format: cell-based

T3 sequence (P35968 whole entry): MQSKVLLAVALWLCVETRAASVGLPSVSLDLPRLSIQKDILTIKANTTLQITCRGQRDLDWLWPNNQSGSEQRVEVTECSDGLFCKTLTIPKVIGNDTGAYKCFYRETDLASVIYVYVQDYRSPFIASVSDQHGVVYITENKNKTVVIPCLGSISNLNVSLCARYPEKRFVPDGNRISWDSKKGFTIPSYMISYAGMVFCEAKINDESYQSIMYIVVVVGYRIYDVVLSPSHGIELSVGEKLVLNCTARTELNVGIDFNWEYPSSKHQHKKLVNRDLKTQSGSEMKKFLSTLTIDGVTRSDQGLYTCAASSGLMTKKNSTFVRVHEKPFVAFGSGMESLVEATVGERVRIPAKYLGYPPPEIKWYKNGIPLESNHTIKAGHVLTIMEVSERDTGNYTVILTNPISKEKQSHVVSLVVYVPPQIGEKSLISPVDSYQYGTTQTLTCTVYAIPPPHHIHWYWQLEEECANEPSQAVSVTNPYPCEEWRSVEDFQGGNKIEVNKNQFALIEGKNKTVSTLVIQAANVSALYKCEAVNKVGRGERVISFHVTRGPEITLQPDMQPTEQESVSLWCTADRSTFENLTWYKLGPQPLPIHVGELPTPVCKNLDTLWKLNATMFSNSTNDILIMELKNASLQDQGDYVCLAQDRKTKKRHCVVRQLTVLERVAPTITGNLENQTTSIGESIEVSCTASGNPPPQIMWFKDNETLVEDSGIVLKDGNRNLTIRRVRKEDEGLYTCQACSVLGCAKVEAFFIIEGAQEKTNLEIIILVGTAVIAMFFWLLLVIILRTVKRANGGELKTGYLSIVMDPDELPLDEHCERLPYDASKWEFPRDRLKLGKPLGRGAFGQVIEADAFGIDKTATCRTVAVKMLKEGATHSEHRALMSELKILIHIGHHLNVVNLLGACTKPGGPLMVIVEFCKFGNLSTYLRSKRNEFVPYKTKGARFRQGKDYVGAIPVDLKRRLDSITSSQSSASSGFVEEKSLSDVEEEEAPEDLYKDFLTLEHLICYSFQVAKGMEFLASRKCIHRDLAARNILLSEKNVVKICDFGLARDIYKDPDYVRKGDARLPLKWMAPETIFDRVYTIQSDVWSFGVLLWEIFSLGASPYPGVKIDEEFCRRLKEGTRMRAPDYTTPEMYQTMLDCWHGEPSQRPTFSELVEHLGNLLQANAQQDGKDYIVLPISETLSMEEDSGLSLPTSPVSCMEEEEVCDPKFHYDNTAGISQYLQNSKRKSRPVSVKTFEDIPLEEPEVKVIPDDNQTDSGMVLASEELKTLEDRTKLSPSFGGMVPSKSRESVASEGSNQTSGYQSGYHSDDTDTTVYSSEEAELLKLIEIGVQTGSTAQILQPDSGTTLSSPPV
T1 sequence (P08684 whole entry): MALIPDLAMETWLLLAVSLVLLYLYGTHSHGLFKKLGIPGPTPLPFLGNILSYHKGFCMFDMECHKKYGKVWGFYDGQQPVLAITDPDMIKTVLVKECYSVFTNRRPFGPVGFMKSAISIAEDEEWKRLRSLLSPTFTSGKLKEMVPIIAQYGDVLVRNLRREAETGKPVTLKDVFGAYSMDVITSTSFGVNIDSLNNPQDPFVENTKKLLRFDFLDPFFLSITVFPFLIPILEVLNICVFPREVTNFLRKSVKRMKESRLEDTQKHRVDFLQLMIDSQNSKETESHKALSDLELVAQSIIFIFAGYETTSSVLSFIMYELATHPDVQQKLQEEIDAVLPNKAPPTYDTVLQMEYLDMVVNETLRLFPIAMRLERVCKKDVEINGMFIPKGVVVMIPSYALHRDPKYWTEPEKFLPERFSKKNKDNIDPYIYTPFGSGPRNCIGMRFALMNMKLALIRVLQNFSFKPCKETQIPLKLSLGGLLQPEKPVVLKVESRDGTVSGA
T2 sequence (Q96GD4 whole entry): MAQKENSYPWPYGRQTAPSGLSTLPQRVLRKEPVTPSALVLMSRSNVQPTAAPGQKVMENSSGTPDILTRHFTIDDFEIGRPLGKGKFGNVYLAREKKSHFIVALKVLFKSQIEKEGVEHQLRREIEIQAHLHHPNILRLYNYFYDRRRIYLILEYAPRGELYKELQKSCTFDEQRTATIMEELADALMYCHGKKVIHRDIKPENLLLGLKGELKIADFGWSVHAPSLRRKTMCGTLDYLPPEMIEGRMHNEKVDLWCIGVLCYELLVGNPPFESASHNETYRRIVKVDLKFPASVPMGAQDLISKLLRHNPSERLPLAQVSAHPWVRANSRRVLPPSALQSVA
Chain of Voltage-gated inwardly rectifying potassium channel KCNH2 (Q12809 whole entry): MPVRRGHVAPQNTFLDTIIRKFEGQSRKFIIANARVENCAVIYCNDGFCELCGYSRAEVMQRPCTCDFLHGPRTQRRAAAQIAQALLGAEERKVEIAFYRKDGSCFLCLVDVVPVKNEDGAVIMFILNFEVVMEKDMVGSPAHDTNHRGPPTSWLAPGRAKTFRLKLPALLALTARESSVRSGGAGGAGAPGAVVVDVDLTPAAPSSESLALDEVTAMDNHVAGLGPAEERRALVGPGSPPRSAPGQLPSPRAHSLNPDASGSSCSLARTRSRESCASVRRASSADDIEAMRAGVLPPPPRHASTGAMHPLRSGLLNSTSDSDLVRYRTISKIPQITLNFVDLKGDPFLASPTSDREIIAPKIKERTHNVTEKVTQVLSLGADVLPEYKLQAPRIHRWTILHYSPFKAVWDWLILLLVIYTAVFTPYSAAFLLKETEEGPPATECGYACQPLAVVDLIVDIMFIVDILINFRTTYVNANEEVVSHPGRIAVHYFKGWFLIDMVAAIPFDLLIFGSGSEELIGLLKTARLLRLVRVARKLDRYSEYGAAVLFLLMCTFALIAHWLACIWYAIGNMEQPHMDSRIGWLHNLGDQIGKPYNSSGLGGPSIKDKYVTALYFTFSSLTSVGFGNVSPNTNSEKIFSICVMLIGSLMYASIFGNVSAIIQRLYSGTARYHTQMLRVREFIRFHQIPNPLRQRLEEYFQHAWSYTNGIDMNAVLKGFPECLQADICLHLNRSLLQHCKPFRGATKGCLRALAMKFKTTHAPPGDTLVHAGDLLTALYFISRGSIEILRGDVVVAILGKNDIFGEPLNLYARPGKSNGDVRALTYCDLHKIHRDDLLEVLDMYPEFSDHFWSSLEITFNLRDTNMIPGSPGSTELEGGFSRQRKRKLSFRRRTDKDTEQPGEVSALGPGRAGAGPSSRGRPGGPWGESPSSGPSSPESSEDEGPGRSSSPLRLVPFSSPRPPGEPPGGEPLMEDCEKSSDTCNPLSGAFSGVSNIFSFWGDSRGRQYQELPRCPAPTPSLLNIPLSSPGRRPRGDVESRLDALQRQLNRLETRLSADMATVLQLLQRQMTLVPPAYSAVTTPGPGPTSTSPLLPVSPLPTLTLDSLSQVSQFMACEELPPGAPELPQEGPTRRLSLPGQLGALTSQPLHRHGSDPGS

Compound: Nc1ncc(-c2cnn(CCO)c2)c2scc(-c3ccc(NC(=O)Nc4cccc(F)c4)cc3)c12 [ILORASERTIB]
- clearance [1]: 5 mL/min/kg
- fraction unbound [2]: < 0.01
- half-life [3]: 4 h
- half-life [4]: 4.7 h
- Vd [5]: 0.4 L/kg
- AUC [6]: 18600 ng·h/mL
- half-life [7]: 4 h
- fraction unbound [8]: < 0.01
- Vd [9]: 0.4 L/kg
- inhibition (INH) (Cytochrome P450 3A4 [10]): < 20%
- IC50 (Cytochrome P450 3A4 [11]): > 30 µM
- IC50 [12]: 1 µM
- Time (Canis familiaris [13]): 11 ms
- clearance [14]: < 5 mL/min/kg
- solubility [15]: < 78 µM
- Vd [16]: 0.4 L/kg
- clearance [17]: < 5 mL/min/kg
- Vd [18]: 1.7 L/kg
- logD [19]: 4.5
- half-life [20]: 4 h
- Time (Canis familiaris [21]): 25 ms
- bioavailability [22]: 47%
- clearance [23]: < 5 mL/min/kg
- EC15 (Aurora kinase B [24]): 0.012 µM
- ED50 (Mus musculus): 3.2 mg/kg
- fraction unbound [25]: < 0.01

Compound: Cn1cc(-c2cnc(N)c3c(-c4ccc(NC(=O)Nc5ccc(OC(F)(F)F)cc5)cc4)csc23)cn1
- IC50 [26]: 0.003 µM
- EC15 (Aurora kinase B [24]): 0.012 µM
- ED50 (Mus musculus): 2.6 mg/kg
- IC50 (Aurora kinase B [27]): 0.017 µM

Compound: Cn1cc(-c2cnc(N)c3c(-c4ccc(NC(=O)Nc5cccc(C(N)=O)c5)cc4)csc23)cn1
- IC50 [26]: 0.002 µM
- EC15 (Aurora kinase B [24]): 0.413 µM
- ED50 (Mus musculus): > 10 mg/kg
- IC50 (Aurora kinase B [27]): 0.023 µM

Compound: COc1ccccc1NC(=O)Nc1ccc(-c2csc3c(-c4cnn(C)c4)cnc(N)c23)cc1
- IC50 [26]: 0.006 µM
- EC15 (Aurora kinase B [24]): > 0.1 µM
- ED50 (Mus musculus): 8 mg/kg
- IC50 (Aurora kinase B [27]): 0.052 µM

Compound: Cn1cc(-c2cnc(N)c3c(-c4ccc(NC(=O)Nc5ccccc5F)cc4)csc23)cn1
- IC50 [26]: 0.003 µM
- EC15 (Aurora kinase B [24]): < 0.03 µM
- ED50 (Mus musculus): 1.1 mg/kg
- IC50 (Aurora kinase B [27]): 0.018 µM

Compound: COc1ccc(NC(=O)Nc2ccc(-c3csc4c(-c5cnn(C)c5)cnc(N)c34)cc2)cc1
- clearance [1]: 15 mL/min/kg
- half-life [4]: 1.3 h
- AUC [6]: 5220 ng·h/mL
- IC50 [26]: 0.006 µM
- inhibition (INH) (Cytochrome P450 3A4 [10]): < 20%
- Vd [18]: 1.5 L/kg
- bioavailability [22]: 44%
- EC15 (Aurora kinase B [24]): 0.057 µM
- ED50 (Mus musculus): 1.3 mg/kg
- IC50 (Aurora kinase B [27]): 0.114 µM

Compound: C[C@@H](O)Cn1cc(-c2cnc(N)c3c(-c4ccc(NC(=O)Nc5cccc(F)c5)cc4)csc23)cn1
- clearance [1]: 5 mL/min/kg
- half-life [4]: 2.9 h
- AUC [6]: 14600 ng·h/mL
- inhibition (INH) (Cytochrome P450 3A4 [10]): < 20%
- Vd [18]: 1.2 L/kg
- bioavailability [22]: 42%
- EC15 (Aurora kinase B [24]): 0.002 µM
- ED50 (Mus musculus): 1.2 mg/kg
- IC50 (Aurora kinase B [27]): 0.001 µM

Compound: CN1CCC(n2cc(-c3cnc(N)c4c(-c5ccc(NC(=O)Nc6cccc(F)c6)cc5)csc34)cn2)C1=O (centres undefined)
- IC50 [26]: 0.006 µM
- EC15 (Aurora kinase B [24]): 0.001 µM
- ED50 (Mus musculus): 0.4 mg/kg
- IC50 (Aurora kinase B [27]): 0.005 µM

Compound: Cc1cccc(NC(=O)Nc2ccc(-c3csc4c(-c5ccsc5)cnc(N)c34)cc2)c1
- IC50 [26]: 0.009 µM
- IC50 [28]: 0.031 µM
- EC15 (Aurora kinase B [24]): > 0.3 µM
- IC50 (Aurora kinase B [27]): 0.179 µM

Compound: CNC(=O)/C=C/c1cnc(N)c2c(-c3ccc(NC(=O)Nc4cccc(C)c4)cc3)csc12
- IC50 [26]: 0.006 µM
- IC50 [28]: 0.022 µM
- EC15 (Aurora kinase B [24]): 0.087 µM
- IC50 (Aurora kinase B [27]): 0.08 µM

Compound: CS(=O)(=O)CCn1cc(-c2cnc(N)c3c(-c4ccc(NC(=O)Nc5cccc(F)c5)cc4)csc23)cn1
- IC50 [26]: 0.001 µM
- EC15 (Aurora kinase B [24]): 0.004 µM
- ED50 (Mus musculus): 10 mg/kg
- IC50 (Aurora kinase B [27]): 0.011 µM

Compound: Cn1cc(-c2cnc(N)c3c(-c4ccc(NC(=O)Nc5cccc(Cl)c5)cc4)csc23)cn1
- IC50 [26]: 0.007 µM
- EC15 (Aurora kinase B [24]): 0.018 µM
- ED50 (Mus musculus): 2 mg/kg
- IC50 (Aurora kinase B [27]): 0.07 µM

Compound: Cc1cccc(NC(=O)Nc2ccc(-c3csc4c(C#CCN(C)C)cnc(N)c34)cc2)c1
- EC15 (Aurora kinase B [24]): 0.141 µM
- IC50 (Aurora kinase B [27]): 0.011 µM

Compound: CNC(=O)c1cnc(N)c2c(-c3ccc(NC(=O)Nc4cccc(C)c4)cc3)csc12
- IC50 [28]: 0.001 µM
- EC15 (Aurora kinase B [24]): 0.046 µM
- IC50 (Aurora kinase B [27]): 0.013 µM

Compound: Nc1ncc(-c2cnn(CCN3CCCCC3)c2)c2scc(-c3ccc(NC(=O)Nc4cccc(F)c4)cc3)c12
- IC50 [26]: 0.004 µM
- EC15 (Aurora kinase B [24]): < 0.003 µM
- ED50 (Mus musculus): > 10 mg/kg
- IC50 (Aurora kinase B [27]): 0.008 µM

Compound: Cc1ccccc1NC(=O)Nc1ccc(-c2csc3c(-c4cnn(C)c4)cnc(N)c23)cc1
- IC50 [26]: 0.002 µM
- EC15 (Aurora kinase B [24]): 0.002 µM
- ED50 (Mus musculus): 3.5 mg/kg
- IC50 (Aurora kinase B [27]): 0.008 µM
